Test system: U2OS
Experiment: Multiplex assay against U2OS
Assay type: toxicity, cell-based
Conditions: human
Procedure, shortened: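 Phenotypes for tubulin, mitochondrial mass and membrane permeability are expressed as per cents of healthy-nucleus cells. Cells were stained live at seeding with Hoechst33342, BioTracker Green Microtubule Cytoskeleton Dye, MitoTracker Red and Annexin V Alexa Fluor 680, then imaged after compound addition on a CQ1 microscope at 37°C and 5% CO2. Machine-learning gating in CellPathfinder separated Hoechst high-intensity objects from normal cells, divided normal cells by nuclear state (healthy, pyknosed, fragmented) and divided pyknosed cells into mitotic or apoptotic.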

[1] = 12 h, 1 µM, compound concentration 1 uM, replicate 1
[2] = 12 h, 1 µM, compound concentration 1 uM, replicate 2
[3] = 12 h, 10 µM, compound concentration 10 uM, replicate 1
[4] = 12 h, 10 µM, compound concentration 10 uM, replicate 2
[5] = 24 h, 1 µM, compound concentration 1 uM, replicate 1
[6] = 24 h, 1 µM, compound concentration 1 uM, replicate 2
[7] = 24 h, 10 µM, compound concentration 10 uM, replicate 1
[8] = 24 h, 10 µM, compound concentration 10 uM, replicate 2
[9] = 48 h, 1 µM, compound concentration 1 uM, replicate 1
[10] = 48 h, 1 µM, compound concentration 1 uM, replicate 2
[11] = 48 h, 10 µM, compound concentration 10 uM, replicate 1
[12] = 48 h, 10 µM, compound concentration 10 uM, replicate 2

Compound: CCc1cc2c(cc1CC)CC(NC[C@H](O)c1ccc(O)c3[nH]c(=O)ccc13)C2 [INDACATEROL]
- Population Apoptotic (%) [1]: 41%
- Population Fragmented Nuclei (%) [1]: 10%
- Population Healthy Nuclei (%) [1]: 76%
- Population Hoechst High Intensity Objects (%) [1]: 7%
- Population Membrane Permeable-Phenotype (%) [1]: 2%
- Population Mitochondria Different-Phenotype (%) [1]: 10%
- Population Mitotic Cells (%) [1]: 58%
- Population Normal (%) [1]: 92%
- Population Pyknosed Nuclei (%) [1]: 13%
- Population Tubulin-Different-Phenotype (%) [1]: 11%
- Total Cell Count [1]: 185
- Population Apoptotic (%) [2]: 33%
- Population Fragmented Nuclei (%) [2]: 3%
- Population Healthy Nuclei (%) [2]: 92%
- Population Membrane Permeable-Phenotype (%) [2]: 1%
- Population Mitochondria Different-Phenotype (%) [2]: 11%
- Population Mitotic Cells (%) [2]: 66%
- Population Pyknosed Nuclei (%) [2]: 4%
- Population Tubulin-Different-Phenotype (%) [2]: 14%
- Total Cell Count [2]: 71
- Population Fragmented Nuclei (%) [3]: 18%
- Population Healthy Nuclei (%) [3]: 54%
- Population Hoechst High Intensity Objects (%) [3]: 4%
- Population Membrane Permeable-Phenotype (%) [3]: 22%
- Population Mitochondria Different-Phenotype (%) [3]: 95%
- Population Normal (%) [3]: 95%
- Population Pyknosed Nuclei (%) [3]: 27%
- Population Tubulin-Different-Phenotype (%) [3]: 90%
- Total Cell Count [3]: 139
- Population Apoptotic (%) [4]: 68%
- Population Fragmented Nuclei (%) [4]: 15%
- Population Healthy Nuclei (%) [4]: 64%
- Population Hoechst High Intensity Objects (%) [4]: 6%
- Population Membrane Permeable-Phenotype (%) [4]: 23%
- Population Mitochondria Different-Phenotype (%) [4]: 98%
- Population Mitotic Cells (%) [4]: 31%
- Population Normal (%) [4]: 93%
- Population Pyknosed Nuclei (%) [4]: 19%
- Population Tubulin-Different-Phenotype (%) [4]: 88%
- Total Cell Count [4]: 71
- Population Apoptotic (%) [5]: 36%
- Population Fragmented Nuclei (%) [5]: 11%
- Population Healthy Nuclei (%) [5]: 74%
- Population Hoechst High Intensity Objects (%) [5]: 6%
- Population Membrane Permeable-Phenotype (%) [5]: 2%
- Population Mitochondria Different-Phenotype (%) [5]: 11%
- Population Mitotic Cells (%) [5]: 63%
- Population Normal (%) [5]: 93%
- Population Pyknosed Nuclei (%) [5]: 13%
- Population Tubulin-Different-Phenotype (%) [5]: 9%
- Total Cell Count [5]: 184
- Population Apoptotic (%) [6]: 14%
- Population Fragmented Nuclei (%) [6]: 4%
- Population Healthy Nuclei (%) [6]: 86%
- Population Hoechst High Intensity Objects (%) [6]: 3%
- Population Membrane Permeable-Phenotype (%) [6]: 0%
- Population Mitochondria Different-Phenotype (%) [6]: 10%
- Population Mitotic Cells (%) [6]: 85%
- Population Normal (%) [6]: 96%
- Population Pyknosed Nuclei (%) [6]: 9%
- Population Tubulin-Different-Phenotype (%) [6]: 12%
- Total Cell Count [6]: 73
- Population Apoptotic (%) [7]: 78%
- Population Fragmented Nuclei (%) [7]: 24%
- Population Healthy Nuclei (%) [7]: 43%
- Population Hoechst High Intensity Objects (%) [7]: 4%
- Population Membrane Permeable-Phenotype (%) [7]: 50%
- Population Mitochondria Different-Phenotype (%) [7]: 96%
- Population Mitotic Cells (%) [7]: 21%
- Population Normal (%) [7]: 95%
- Population Pyknosed Nuclei (%) [7]: 32%
- Population Tubulin-Different-Phenotype (%) [7]: 79%
- Total Cell Count [7]: 174
- Population Apoptotic (%) [8]: 89%
- Population Fragmented Nuclei (%) [8]: 11%
- Population Healthy Nuclei (%) [8]: 67%
- Population Hoechst High Intensity Objects (%) [8]: 6%
- Population Membrane Permeable-Phenotype (%) [8]: 59%
- Population Mitochondria Different-Phenotype (%) [8]: 100%
- Population Mitotic Cells (%) [8]: 10%
- Population Normal (%) [8]: 93%
- Population Pyknosed Nuclei (%) [8]: 20%
- Population Tubulin-Different-Phenotype (%) [8]: 86%
- Total Cell Count [8]: 78
- Population Apoptotic (%) [9]: 45%
- Population Fragmented Nuclei (%) [9]: 7%
- Population Healthy Nuclei (%) [9]: 78%
- Population Hoechst High Intensity Objects (%) [9]: 4%
- Population Membrane Permeable-Phenotype (%) [9]: 2%
- Population Mitotic Cells (%) [9]: 54%
- Population Normal (%) [9]: 95%
- Population Pyknosed Nuclei (%) [9]: 14%
- Population Tubulin-Different-Phenotype (%) [9]: 6%
- Total Cell Count [9]: 181
- Population Apoptotic (%) [10]: 0%
- Population Fragmented Nuclei (%) [10]: 6%
- Population Healthy Nuclei (%) [10]: 87%
- Population Hoechst High Intensity Objects (%) [10]: 5%
- Population Membrane Permeable-Phenotype (%) [10]: 8%
- Population Mitochondria Different-Phenotype (%) [10]: 12%
- Population Mitotic Cells (%) [10]: 100%
- Population Normal (%) [10]: 94%
- Population Pyknosed Nuclei (%) [10]: 5%
- Population Tubulin-Different-Phenotype (%) [10]: 11%
- Total Cell Count [10]: 69
- Population Apoptotic (%) [11]: 84%
- Population Fragmented Nuclei (%) [11]: 23%
- Population Healthy Nuclei (%) [11]: 30%
- Population Hoechst High Intensity Objects (%) [11]: 9%
- Population Membrane Permeable-Phenotype (%) [11]: 38%
- Population Mitochondria Different-Phenotype (%) [11]: 96%
- Population Mitotic Cells (%) [11]: 15%
- Population Normal (%) [11]: 90%
- Population Pyknosed Nuclei (%) [11]: 45%
- Population Tubulin-Different-Phenotype (%) [11]: 73%
- Total Cell Count [11]: 239
- Population Apoptotic (%) [12]: 73%
- Population Fragmented Nuclei (%) [12]: 9%
- Population Healthy Nuclei (%) [12]: 53%
- Population Hoechst High Intensity Objects (%) [12]: 16%
- Population Membrane Permeable-Phenotype (%) [12]: 49%
- Population Mitochondria Different-Phenotype (%) [12]: 100%
- Population Mitotic Cells (%) [12]: 26%
- Population Normal (%) [12]: 83%
- Population Pyknosed Nuclei (%) [12]: 37%
- Population Tubulin-Different-Phenotype (%) [12]: 67%
- Total Cell Count [12]: 122

Source: ChEMBL document CHEMBL4689842, “EUbOPEN Chemogenomics Library wave 1” (2021)
